Assay outcomes as filed in PubChem BioAssay.
A selection: hits, their analogues and other compounds. The true share with any hit is near 7.4%.
Jurkat tox 60K – cytotoxicity toward Jurkat cells; Jurkat E6.1 viability, ATP luminescence, 48 h; inhibition, % at 4 µM; 56,000 tested, 1.2% active; AID 463;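 active = inhibition above the mean inhibition of all tested compounds plus 3 SD, cut at about 28% in these data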
S1P1 ag-PAM – S1P1 (human) agonism or agonism potentiation. activation, % at 9.5 µM. P21453. S1P1 CRE-bla cells, forskolin, beta-lactamase FRET, potentiator mode; S1P1 agonist co-added at EC20, 2 nM; 100% = saturating reference agonist, 0% = basal. 56,000 tested, 0.57% active;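 active = activation above a cutoff set at the mean activation of all tested compounds plus 3 SD, cut at about 54% in these data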;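 also: forskolin at 4 µM as EC80 and the EC20 agonist is SEW2871; 100% = SEW2871 at its EC100 plus forskolin at EC80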
S1P3 agonist – activates the human S1P3 receptor; Q99500; S1P3 NFAT-BLA reporter cells, agonism, FRET ratio; relative to 1 µM S1P, basal subtracted; activation, % at 4.5 µM; 60,000 tested, 0.1% active; AID 373;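 active = activation above the screen-wide mean plus 3 SD, cut at about 4.5% in these data, passing the limit was not always enough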
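material = human S1P3 NFAT-BLA reporter CHO cells | schedule = 4 h compound at 37 °C, 2 h substrate at RT | measured by = fluorescent BLA substrate, ex 405 nm, em 460/535 nm ratio | controls = 1 µM S1P reference | replication = primary once, confirmation triplicate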
M1 agonist – activates the M1 muscarinic receptor; 64,000 tested, 3% active; B-score at 10 µM; CHO-M1 cells, Fluo-4 calcium fluorescence, agonist mode; hits give high values;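 active = fluorescence rise, raw or as B-score row- and column-corrected plate score, outside the 99.7% band of its plate's samples, either direction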
JNK3 inh – JNK3 (human) kinase inhibition; P53779; purified JNK3 kinase activity, HTS; inhibition, % at 8 µM; 60,000 tested, 0.61% active; AID 746; in the data active = inhibition above about 17%;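 also: 0% = DMSO and 100% = reference inhibitor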
Target sequence (P53779 whole entry, looked up): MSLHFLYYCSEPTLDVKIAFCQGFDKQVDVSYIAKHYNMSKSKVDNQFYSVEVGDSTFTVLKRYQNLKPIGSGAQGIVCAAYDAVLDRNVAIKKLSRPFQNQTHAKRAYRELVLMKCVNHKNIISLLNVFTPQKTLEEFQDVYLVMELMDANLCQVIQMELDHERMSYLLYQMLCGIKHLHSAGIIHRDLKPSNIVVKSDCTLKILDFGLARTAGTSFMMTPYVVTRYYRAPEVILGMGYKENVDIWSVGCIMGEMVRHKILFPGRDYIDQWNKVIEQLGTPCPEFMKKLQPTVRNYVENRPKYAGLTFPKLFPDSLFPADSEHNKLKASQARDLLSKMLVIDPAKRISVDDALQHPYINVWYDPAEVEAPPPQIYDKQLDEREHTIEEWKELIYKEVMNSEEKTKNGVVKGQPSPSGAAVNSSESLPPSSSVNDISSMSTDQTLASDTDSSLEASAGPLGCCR
M1 antagonist – blocks the rat M1 muscarinic receptor response to acetylcholine; P08482; CHO-M1 cells, Fluo-4 calcium, ACh EC80 antagonist mode; hits give low values; B-score at 10 µM; 64,000 tested, 3.4% active; AID 628;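 active = calcium fluorescence response, raw or row-and-column corrected B-score, differing from the plate sample mean either way at a set confidence level, mostly lower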
Starred values were filed as active, the others as inactive; . = no result given.

SMILES	Jurkat tox 60K	S1P1 ag-PAM	S1P3 agonist	M1 agonist	JNK3 inh	M1 antagonist
CCOc1ccc(CCN2C(=O)C3C4C=CC(C4)C3C2=O)cc1OCC (stereo not drawn)	5.3	11.8	-1.3	0.522	-3.5	-0.399
O=C(c1c(F)cccc1F)N(Cc1ccccn1)C1CCCC1	2.9	6.5	1.3	0.702	4.8	-0.349
Cc1ccc(CS(=O)(=O)CCC(=O)NCCN2CCCC2)cc1	8.3	14.3	-1.2	0.39	-0.8	0.0288
CCOC(=O)C1=C(C)NC(SCC(=O)Nc2nc(C)cs2)=C(C#N)C1c1cccs1 (stereo not drawn)	.	-20.4	-2.3	0.0139	-2.0	0.0358
Nc1nonc1C(=O)NCCNCc1cc(Br)ccc1OCc1ccc(F)cc1	26.0	92.9*	-2.4	1.35	3.6	-1.3
COc1ccc(CNC(=O)c2cnn3c(C(F)F)cc(C)nc23)cc1OC	8.9	-25.6	0.1	-2.69	24.3*	-0.717
CC(=O)N1C=CN(C(C)=O)C(c2cn(C)c3ccccc23)C1c1cn(C)c2ccccc12 (stereo not drawn)	3.8	68.6*	-1.8	-0.821	6.9	-0.696
CCC1CCCCN1c1nc2c(c(=O)n(C)c(=O)n2C)n1CCSc1nc2ccccc2o1 (stereo not drawn)	1.7	17.8	-0.8	0.195	6.7	-0.712*
Cn1c(Cn2cnc3ccccc32)nnc1SCc1ccccc1	15.6	3.0	-0.5	0.253	1.1	-0.214
CCC(=O)Nc1ccc(S(=O)(=O)Nc2cccnc2)cc1	7.5	.	0.1	0.223	3.3	0.0943
CNc1oc(-c2ccc(OCc3ccccc3)cc2)nc1C#N	-4.2	73.3*	0.4	-0.0689	5.1	0.203
CCCCSc1nc2c(cnn2-c2ccc(Cl)cc2)c(=O)[nH]1	3.9	-3.9	-0.4	5.62*	-3.4	0.247
COC(=O)Nc1ccc(S(=O)(=O)N2CCCc3ccccc32)cc1	88.5*	31.3	-1.4	0.479	2.1	-0.359
COc1ccccc1N1CCN(CC(=O)Nc2cc(F)ccc2C)CC1	.	.	.	-1.1	.	-0.48
Cn1c(=O)[nH]c(=O)c2c1nc(N1CCCCCC1)n2CCSc1nc2ccccc2[nH]1	2.7	15.4	-0.1	-0.791	-4.5	-0.299
CCC1S/C(=C(\C#N)C(=O)NCc2ccco2)N(c2ccc(F)cc2)C1=O (stereo not drawn)	-0.9	-16.5	-0.5	0.0939	-4.2	0.0565
C=CCn1c(SCc2ccccc2C#N)nnc1-c1ccccc1O	-9.7	-3.9	-0.3	-0.097	1.8	-1.09
Nc1c(C(=O)Nc2ccc3c(c2)OCCO3)nnn1CCc1ccccc1	80.5*	11.9	-0.3	1.5	0.3	-0.364
CCOC(=O)c1[nH]c(C)c(C(=O)Nc2ccc(F)cc2)c1C	8.1	8.9	-1.7	0.256	2.3	-0.768
Cc1ccc(C(=O)N2CCN(c3cccc(Cl)c3)CC2)cc1C	37.8*	24.1	-1.8	-0.495	0.1	-0.126
CC(=O)c1ccc(OCC(O)CN2CCC(C)CC2)cc1 (stereo not drawn)	-2.9	-1.9	-0.7	0.866	3.0	0.0218
COc1cccc(C2=CC(c3cc(OC)ccc3OC)n3nnnc3N2)c1 (stereo not drawn)	90.2*	-30.7	0.4	-0.47	0.4	0.0346
Cc1cc(NC(=O)C2(c3ccccc3)CCCC2)no1	-1.3	-23.8	1.0	0.929	0.8	-0.0654
Cc1ccccc1NS(=O)(=O)c1ccc2[nH]cc(C(=O)N(C)Cc3ccco3)c(=O)c2c1	2.4	-16.8	-0.9	-1.03	-2.7	0.0332
CCOC(=O)c1cc2c(N)c(C(=O)c3cc(C#N)c(SC)nc3C)sc2nc1C	1.7	-9.5	-0.6	-0.912	-3.2	1.21
CC1=C(C(=O)OCc2ccc3c(c2)OCO3)C(c2ccccc2)NC(=O)N1 (stereo not drawn)	38.1*	88.1*	-0.8	-0.637	-7.5	-0.267
CCOC(=O)c1[nH]c(C)c(C(=O)Nc2ccccc2F)c1C	88.6*	10.6	-0.9	1.25	0.3	-0.16
O=C(O)C1CSC2(c3ccc4c(c3)OCCO4)CCC(=O)N12 (stereo not drawn)	2.6	17.6	0.7	-0.0218	3.7	-0.384
